Measurements taken from the EternaBench riboswitch data.

Test system: MS2 coat protein
Assay: apparent Kd, MS2 coat protein; higher = weaker binding; RNA-MaP array; FMN 200 µM where present
Method in brief: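 Two titrations, one without ligand and one with constant ligand, were run with SNAP-549-labelled MS2 coat protein from 0.7 or 1.5 nM, doubling to 3 µM. The targets were designs transcribed by stalled E. coli RNA polymerase on Illumina sequencing-chip clusters, in 100 mM Tris-HCl pH 7.5, 80 mM KCl, 4 mM MgCl2, BSA, DTT, yeast tRNA and Tween-20. The apparent Kd is the median of filtered per-cluster binding-curve fits, with green signal normalised to red-channel RNA signal and control-cluster median Fmax.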

[1] = designed as: OFF switch for flavin mononucleotide, no ligand
[2] = ligand present: flavin mononucleotide, designed as: OFF switch for flavin mononucleotide
[3] = designed as: ON switch for flavin mononucleotide, no ligand
[4] = ligand present: flavin mononucleotide, designed as: ON switch for flavin mononucleotide

Sequence	apparent Kd [1] [nM]	apparent Kd [2] [nM]	apparent Kd [3] [nM]	apparent Kd [4] [nM]
UAUAUACAUGAGGAUCACCCAUGUCAGGAUAUUAGAUAUAUAUAUACAUAUAAUUAUUUAAGAAGGGACACUAA	43.8	46		
GCGUUCUUGUAGAAGGUACUUUCGACAUCUUAUAAACGCUUGACACAUGAGGAUCACCCAUGUUGUAAGGAUAUACAUGAACGC			6.61	6.41
GUAGCUAUCGGAGGAUAUUCAUACCGGAUACGGACAUGAGGAUCACCCAUGUCGCGAAAGCGUUGGGAGAAGGCCGAUAGCUAC			89.2	20.4
CUAUUAUGUGUAGGAUAUGCAUAUUAUUAUUAUGCAGAAGGACAUGAGGAUCACCCAUGUAUAUUAUUAUUAUAUAUUAUAUAU	10.7	11.6		
GAUCGAGAACUCACGGCGUUGCACAUGAGGAUCACCCAUGUGCAGGAUAUGGCCGCCGUCGGAGGCCAGAAGGGCACAGUAGGU	10.2	20		
UUUAGUAUCUAGGAUAUCUAGUACAUAGUAUCUAGAGAAGGAGAUACAUGAGGAUCACCCAUGUUCUGUGUUCU	23.4	58.4		
UUAAUUAAUUAAUUGCAGAUUACAUGAGGAUCACCCAUGUAUAAGGAUAUCGUCAGGAAUACUGACGAGAAGGUAUACAACUGC	20.3	25.4		
GGGUACAUCGGAGGAUAUCAGGUAAAUACAUGAGGAUCACCCAUGUCGAUGGAGACAUCGGAGAUUGAGAAGGCCGAUGUACCG			7.6	5.13
AGUCCAGAAGGAUAUACAUAGGUGAUAAAAAAAAAAAAACUACAUGAGGAUCACCCAUGUAGAAGGUCUGGACA	61.9	40		
AUCAGCUCGUCAGGAUAUACGUCACUGCUUCGGCAGUGUGGUAAGAUAACAUGAGGAUCACCCAUGUAGAAGGGACGAGCUGAU	6.3	12.1		
CGUGCUAUGUAGAAGGCAGAUCUGAUUCAGAUCUGAGGAUAUACAUGAGGAUCACCCAUGUUAUGCACCAGCACGAGAGUGCAU	9.83	40.2		
AUAUAUAUAAGGAAGGAUAUCUUAGAAAAAACAUGAGGAUCACCCAUGUAAAUAAAGAAUAAAUGGGAGAAGGUCCAUAUAUAUA			30.1	16.3
GGGAGGUCAGGAUAUGCAUGGCGGGACUUGCGUCGUGGCGUGCAGAAGGGACAUGAGGAUCACCCAUGUGGAGA	127	252		
UGGCUACAUGAGGAUCACCCAUGUCAGGAUAUGCCGUUGGAUUGACAUCGUCGUUCGGGUAGAAGGGACUGCGU	47.6	53.1		
GUAGCAUACGCAGGAUAUUCAUAUAAUAAAUAAACAUGAGGAUCACCCAUGUGGCGAAAGCCUUGGGAGAAGGGCGAAUGCUAC			485	65.5
UGUAGUUACGUAGGAUAUCCACGGGCACCCGUAGGAGAAGGACGCUGGACAUGAGGAUCACCCAUGUAUAGAUGGGUGCCUUUC	125	206		
UUUUAGGGAGGAUAUACAUUUUUUUUAUUAUCCUCAUUAAUACAUGAGGAUCACCCAUGUAGAAGGCCCAUUUU	39.2	164		
CACGGAUAGUAGAAGGGUGACAUGAGGAUCACCCAUGUACUUAUUUAUUUAUUACUAUUUCAUACACAGGAUAUACUAUCCGUG			652	176
GUAGCAAUCGGAGGAUAUGGGUUGAUAACAUGAGGAUCACCCAUGUUAAUACUAGAAGGCCGAUUGCUACAAGAGCGAAAGCUC			31.4	6.39
GGAUGACAUAGUCAUCAGUAACGAACAUGAGGAUCACCCAUGUAGGAUAUGCUACUCAACGAGUAGCAGAAGGACAUGUGUCUU	27.4	135		
CCUUCUCGUGUCAGGAUAUCCACUCAUCGAAAUUAGGAGAAGGGACAUGAGGAUCACCCAUGUAUACAUGCCAG	73	102		
GGAGCACACAUUUACAUGAGGAUCACCCAUGUCAAAAGACAUGAGGAUAUGGAUCCGAAAAGGAUCCAGAAGGCAUGGUGCUCC			106	8.38
CAGUACUGAGGAUAUACAUGAGGAUCACCCAUGUGUCCUAGCUAGGAUACUAGCAUUAGUAGAAGGCAGUACUG	18	213		
CGCAUACUAGGAUAUACAUGAGGAUCACCCAUGUCGCCGGGCCCACUCAUACUAAAACGUAGAAGGAGUUUGCC	18.5	18.8		
AUUAUUGACGAAGGAUAUGGAUACAUGAGGAUCACCCAUGUAUAAUUUGUGAUCAUAUAUAUGAUCCAGAAGGUCGUUGUUUAU	41	63.8		
AGCGGCCGAGGAUAUACAAUCCUCCUGGCAGCCUGUCUGCCACAUGAGGAUCACCCAUGUAGAAGGCGGACCGC	167	38.3		
GCUGCGCGAGGAUAUGCGGUUUGUGCUGUGGCCCGUGGCGUACAUGAGGAUCACCCAUGUAGAAGGCGUGUGGG	26.1	28.9		
AAAAGACAUGAGGAUCACCCAUGUCAAGACAUAGGAGGAUAUGUCUGGAAAAAAGACUGGACAGAAGGCCUUUGUC			19.9	17.4

Sequence	apparent Kd [1] [nM]	apparent Kd [2] [nM]	apparent Kd [3] [nM]	apparent Kd [4] [nM]
GGUACUCAAAGAGUACGGAGUCGAACAUGAGGAUCACCCAUGUAGGAUAUGCAAAGCUAGAAGUAGCAGAAGGACAUGUGCAGC	15	17.1		
GGUCUGCGAGGAUAUACAUGAGGAUCACCCAUGUGCGAGAUACUAGUGAGGUCGAUUGGUAGAAGGCGCGGACA	105	66.6		
GGAAUGUCGGGAGGAUAUCCAAAUGUAUACAUAGGAGAAGGCCCGCACAUGAGGAUCACCCAUGUAAUAACGCGUGGCAUCAAC	82.8	119		
UUACCUCAUGAGAAGGACAUGAGGAUCACCCAUGUAGGAUAUCGUGGAAGACAGGUAUUGAAUCUUCGGAUUCAAUACCUGUCU			331	17.1
AUCAGCUCGUCAGGAUAUACGUCCUGGUAAGAUCACAUGAGGAUCACCCAUGUAGAAGGGACGAGCUGAUAAGCACGAAAGUGC	18.6	81.6		
CCAGACGUUGUAGGAUAUCUGAAAGGAAGUGUAAGAGAAGGAUAGUGUCUGUAAAACAUGAGGAUCACCCAUGUGGGCGCAUCC	19.6	61.9		
UUAAAUCAUGUAGGAUAUGCAUGGCGAAGCUACGCAGAAGGACAUGAGGAUCACCCAUGUUAUAGCUACCAAGUUAGGUGGCAA	99	190		
CAGAAGUCAGGAUAUCCAUGGCGGCACUUGCGUGGUGGCGUGGAGAAGGGACAUGAGGAUCACCCAUGUAAAGC	57.4	45.3		
AGUUGCAAACACAACAUGAGGAUCACCCAUGUACUCUCGUGUAAGGAUAUACAUUCGUAUGGAAAGUAGAAGGUACUAAUUAUG			27.3	32.1
UUUUAACAUGAGGAUCACCCAUGUGAGGAUAUCGAAAUUUAUAUUUAUAUUAAUAAUUCGAGAAGGCACAUUUU	172	165		
AUUUGACACGUAGGAUAUCGCUUAAAUUUAACACGAGAAGGACGAACAUGAGGAUCACCCAUGUAUCAUGGUGUAGAUAAUUUG	54.5	216		
GGCGAACAGGCUAACAUGAGGAUCACCCAUGUGGACUCAUGGUAGGAUAUCGGGAAGGAGGAAACCGAGAAGGGCCGGUGAGCG			158	39.5
GGAUAGGACAGAGGAUAUACGUGCUAGAGAUACUAGCAAACUUUCCUCACAUGAGGAUCACCCAUGUAGAAGGCUGUCCUAUCG	21.1	483		
AUACUCGUUGUGAGGAUAUCGUUUUCGUCACGGAUCGAGAAGGCACAUGAGGAUCACCCAUGUUUGACGUGAAU	17.1	44.3		
ACAUGGAAUACAGGAUAUGUAAGUUUUAAGUAGAUUGGUUAUUACUUUACUACAGAAGGGUAAUACAUGAGGAUCACCCAUGUA			16.9	12.2
AUAAAACAUGAGGAUCACCCAUGUAGACACGAUGGAGGAUAUACUAGAUCGAAAGAUCUAGUAGAAGGCCGACGUA			21.3	22.8
CCCGCGAUGUCAGGAUAUAGUCGGAGGUGCAGACUAGAAGGGACAUGAGGAUCACCCAUGUGCGUGAAAAUUUGAAACCCAGGU	46.5	164		
GGAGCCGGUACUGAGGAUAUUCAUAUUAAAACAUGAGGAUCACCCAUGUAGGCCAGAAGGCCUUGGGAGAAGGCAGACCAGCUCG			391	26.7
GGGUACAUCGGAGGAUAUCAUGUAAAUACAUGAGGAUCACCCAUGUCGAUGGAGACAUCGGAGAUUGAGAAGGCUGAUGUACCG			188	9.18
CCUCAGAACAAGAAGGUGGGAGAAGAGUAUAACUAAGGAUAUUGAAAGGGAUGAACAUGAGGAUCACCCAUGUAAGGAAUCGUG	52.8	40.9		
CACUGUCAUGCAGGAUAUGCAUUGGAUUACAAUGCAGAAGGGCGAUUACAUGAGGAUCACCCAUGUGUAGACAGUGAAGAAGAG			165	12.7
UUAACAUGAGGAUCACCCAUGUAUAGGGAGUUAACAAUUGGACAGGAUAUUGAAGAUGUAGAUAGCAAGAAGGGUCGGUAGUCU			38.9	35.8
GGUCCAUCUGUUAGGAUAUGCUUUGGGCUUCCGCAGUAGAAGGAACAUGAGGAUCACCCAUGUCCGAUGCCGUC	25.1	30.3		
CGAUAACAUAGUUAUCCGUAACGGACAUGAGGAUCACCCAUGUAGGAUAUGUUACUCAACGGGUAACAGAAGGACAUGAGUCUU	14.4	41.7		
CCGACGCAAGCAGGAUAUCUACUGGCGAUGGUACAUGAGGAUCACCCAUGUAGAGAAGGGCUAAGUGGAAGGAUGAUUUAAAAG	113	97		
CGGCGGGCAGGAUAUACAUGAGGAUCACCCAUGUGUGUCCAUACGCGUGAGUCCUCGUGUAGAAGGGUUUGUUG	14.9	13.4		
UACGCACAGAAGUACUCCGGGUCCAGAAGGGACAUGAGGAUCACCCAUGUACCGUUGAUUGCUUGUCAGGAUAUGGACCCGGCC	6.82	26.3		
